An excerpt weighted towards active compounds, which were near 3.1% of everything screened.
RBBP9 inh: human RBBP9 hydrolase inhibition | recombinant RBBP9, FP-Rh probe fluorescence polarization | inhibition, % at 7.94 µM | actives 0.2% (n = 220,000) | AID 1515;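 active = inhibition above the campaign mean of all tested compounds plus 3 SD, cut at about 14% in these data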
Target sequence (O75884 whole entry, looked up): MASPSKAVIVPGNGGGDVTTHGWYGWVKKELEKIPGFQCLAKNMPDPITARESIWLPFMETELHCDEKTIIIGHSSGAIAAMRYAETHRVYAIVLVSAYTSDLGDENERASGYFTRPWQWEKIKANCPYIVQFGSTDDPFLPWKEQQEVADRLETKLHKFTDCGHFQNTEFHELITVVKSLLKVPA
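System: RBBP9 protein | Quantity: 2.5 µM RBBP9 dispensing solution, before mixing | Reagent: FP-Rh probe, 375 nM dispensing solution | Timing: Enzyme-compound preincubation 30 min, then probe labeling 45 min, 25 °C | Measured by: Fluorescence polarization | Read-out: % inhibition | Replication: One well per compound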
PRMT1 inh: PRMT1 (human) inhibition, primary screen; Q99873; recombinant PRMT1, activity-based probe fluorescence polarization; inhibition, % at 2.79 µM; actives 1.3% (n = 370,000); AID 652257;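 active = inhibition above about 21% made by adding two undisclosed values, limit read from the data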
Target sequence (Q99873 whole entry, looked up): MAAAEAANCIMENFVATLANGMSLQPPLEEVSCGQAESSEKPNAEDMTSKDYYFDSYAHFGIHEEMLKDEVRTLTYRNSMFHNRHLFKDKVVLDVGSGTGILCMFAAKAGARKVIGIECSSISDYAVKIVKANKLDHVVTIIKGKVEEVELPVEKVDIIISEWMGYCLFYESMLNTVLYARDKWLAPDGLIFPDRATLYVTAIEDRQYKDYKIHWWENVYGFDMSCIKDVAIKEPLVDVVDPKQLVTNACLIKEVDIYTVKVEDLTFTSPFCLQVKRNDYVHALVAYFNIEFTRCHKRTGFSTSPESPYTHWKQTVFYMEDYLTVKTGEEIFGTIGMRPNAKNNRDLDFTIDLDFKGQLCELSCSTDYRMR
MBD2 inh: MBD2-methylated oligo binding inhibition; Q9UBB5; inhibition, % at 4.4 µM; actives 0.31% (n = 370,000); TR-FRET, MBD2 binding to methylated oligonucleotide; AID 686964; in the data active = inhibition above about 13%
ABHD5-PLIN5 inh: blocks binding of human ABHD5 to perilipin-5 | actives 0.78% (n = 360,000) | AID 602281 | Split G. princeps luciferase complementation, luminescence, 4 h | inhibition, % at 4 µM;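 active = inhibition above the mean inhibition across every tested compound plus 3 SD, cut at about 22% in these data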
UHRF1 binding: blocks human UHRF1 binding to methylated DNA; UHRF1 binding to methylated oligo, TR-FRET; inhibition, % at 4.4 µM; actives 0.75% (n = 370,000); AID 687016;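 note: UHRF1 SRA domain binding a hemimethylated CpG hairpin DNA probe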
LEDGF integ inh: blocks HIV-1 LEDGF/p75-dependent DNA integration. TR-FRET IN-LEDGF/p75 DNA integration, Eu/Cy5. inhibition, % at 3.7 µM. actives 0.64% (n = 370,000);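 active = inhibition above the screen-wide mean plus 3 SD, cut at about 13% in these data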;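 note: signal is the Cy5 over europium emission ratio at 671 and 618 nm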
PRMT1 confirm: PRMT1 (human) inhibition, FP confirmation; shares compounds with PRMT1 inh; recombinant His-PRMT1, activity-based probe fluorescence polarization; inhibition, % at 2.79 µM; actives 42% (n = 3,300); AID 687036;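 active = mean inhibition across replicates above the hit cutoff derived for the earlier primary screen, cut at about 22% in these data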
UHRF1 ctr MBD2: UHRF1 methyl-oligo binding inhibition as MBD2 counter-screen; shares compounds with MBD2 inh; UHRF1 binding to methylated oligonucleotide, TR-FRET; inhibition, % at 4.4 µM; actives 25% (n = 1,000);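 note: UHRF1 SRA domain binding a labeled hemimethylated CpG hairpin DNA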
MBD2 confirm: MBD2-DBD methyl-DNA binding inhibition, TR-FRET confirmation; inhibition, % at 4.4 µM; actives 26% (n = 1,000); TR-FRET MBD2-DBD binding to methylated oligonucleotide; shares compounds with MBD2 inh; in the data active = inhibition above about 14%
Large screens that a line does not name were inactive (follow-up assays come after a bar, where shown). Cut-off read from the data, not from the text of the source, unless noted: active = inhibition above about 21%; inactive = the rest.

Cc1nn(CCC#N)c2c1P(=S)(N1CCCC1)OC(c1ccc(F)cc1)=N2 (centres undefined)	PRMT1 inh 77 | PRMT1 confirm 44
O=c1[nH]c(=O)n(C2CCCCC2)c(O)c1C1NCCc2ccccc21 (centres undefined)	PRMT1 inh 28 | PRMT1 confirm inactive
Cn1cccc1/C=C1\C(=O)NC(=O)N(Cc2ccco2)C1=O	PRMT1 inh 31, MBD2 inh 20, UHRF1 binding 63, LEDGF integ inh 65 | PRMT1 confirm 22 | UHRF1 ctr MBD2 30 | MBD2 confirm 14
CCOC(=O)c1ccc(N=Cc2c(O)n(-c3ccc(OC)cc3)c(=S)[nH]c2=O)cc1	none
CCOC(=O)c1c(/N=C/c2c(O)n(-c3ccccc3F)c(=S)[nH]c2=O)sc2c1CCCC2	PRMT1 inh 42 | PRMT1 confirm inactive
O=C1NC(=O)N(Cc2ccccc2)C(=O)/C1=C/N1CCCc2ccccc21	PRMT1 inh 28 | PRMT1 confirm inactive
CC(C)CCP(=O)(O)O	none (no result: RBBP9 inh, ABHD5-PLIN5 inh)
C#C[C@]1(O)CC[C@H]2[C@@H]3CCC4=Cc5nc6nc7ccccc7n6cc5C[C@]4(C)[C@H]3CC[C@@]21C	none (no result: RBBP9 inh)
CN(C)c1ccc2c(c1)N=C(c1ccco1)OP2(=S)N1CCOCC1 (centres undefined)	PRMT1 inh 26 | PRMT1 confirm 50
CCOP(=O)(OCC)C(O)c1ccc(OC)cc1 (centres undefined)	none
CN1C[C@H](CO)C[C@@H]2c3cccc4[nH]cc(c34)C[C@H]21	none (no result: RBBP9 inh)
Cc1ccc2cc(C=C(C#N)C#N)c(Cl)nc2c1	PRMT1 inh 52 | PRMT1 confirm 22
CN1C(=O)/C(=C\c2ccc(N3CCCCCC3)cc2)C(=O)NC1=S	none
Cc1cc(N2CCCCC2)ccc1C=C1C(=O)N(C)C(=S)N(C)C1=O	PRMT1 inh 29 | PRMT1 confirm 22
CCOC(=O)c1c(/N=C/c2c(O)n(-c3ccc(F)cc3)c(=S)[nH]c2=O)sc2c1CCCC2	PRMT1 inh 27 | PRMT1 confirm inactive
O=C1NC(=O)C(=Cc2c(Cl)cccc2Cl)C(=O)N1	PRMT1 inh 31 (no result: RBBP9 inh) | PRMT1 confirm inactive
C=CCOC(=O)C1C(C(=O)O)C2(Cl)C(Cl)=C(Cl)C1(Cl)C2(Cl)Cl (centres undefined)	PRMT1 inh 64 (no result: RBBP9 inh) | PRMT1 confirm inactive
CCOC(=O)C1SC2(C(F)F)CC1(O)c1c(c(OC)c3occc3c1OC)O2 (centres undefined)	PRMT1 inh 29 | PRMT1 confirm inactive
O=C1NC(=O)C(=Cc2ccc3c(c2)OCO3)C(=O)N1	PRMT1 inh 25 (no result: ABHD5-PLIN5 inh) | PRMT1 confirm inactive
O=P(Nc1ccccc1)(Oc1ccccc1)Oc1ccccc1	PRMT1 inh 82 | PRMT1 confirm inactive
C=CCn1c(O)c(/C=C2\C=Nc3ccccc32)c(=O)[nH]c1=O	none
COc1ccc(OC)c(N2C(=O)NC(=O)/C(=C/c3ccc([N+](=O)[O-])s3)C2=O)c1	PRMT1 inh 28 | PRMT1 confirm 58
CSc1ncc(/C=C2/C(=O)NC(=O)N(C3CCCCC3)C2=O)cn1	PRMT1 inh 26 | PRMT1 confirm inactive
COc1ccc(OC(=O)N(C)C[C@H]2OCc3cnnn3CCCC(=O)N([C@@H](C)CO)C[C@@H]2C)cc1	none (no result: RBBP9 inh, ABHD5-PLIN5 inh)
NC(=O)CSP(=O)(c1ccccc1)c1ccccc1	PRMT1 inh 38 | PRMT1 confirm 65
Cc1ccc(/C=C2\C(=O)NC(=S)N(c3cccc(F)c3)C2=O)o1	PRMT1 inh 29 (no result: RBBP9 inh) | PRMT1 confirm 57
CC(C)OP(=O)(Oc1ccc(C(O)C(Cl)(Cl)Cl)cc1)OC(C)C (centres undefined)	none
CCC(=NCc1cccnc1)c1c(O)n(C2CCCCC2)c(=O)[nH]c1=O	none
O=C(NCCN1CCC2(CC1)C(=O)NCN2c1ccccc1)c1ccc2ccccc2c1	none (no result: RBBP9 inh, ABHD5-PLIN5 inh)
O=C1CC(N2CCC(n3c(=O)[nH]c4ccccc43)CC2)C(=O)N1c1ccc(F)cc1 (centres undefined)	PRMT1 inh 45 | PRMT1 confirm inactive
O=P(Nc1ccccc1)(Nc1ccccc1)Oc1ccccc1	none
O=C(NCCN1CCC2(CC1)C(=O)NCN2c1ccccc1)c1ccc(F)cc1	none (no result: RBBP9 inh, ABHD5-PLIN5 inh)
Cc1cc(N2CCNC[C@H]2C)ccc1N1CC[C@H](O)C1	PRMT1 inh 41 (no result: RBBP9 inh, ABHD5-PLIN5 inh) | PRMT1 confirm inactive
Cc1ccccc1NC1(C#N)CCCCC1	none
COc1ccc(OC)c(-n2c(O)c(/C=C3\C=Nc4ccccc43)c(=O)[nH]c2=O)c1	none (no result: RBBP9 inh)
CSc1ncc(/C=C2/C(=O)NC(=O)N(C)C2=O)cn1	none
CS(=O)(=O)c1ccc(C2=C(CNC(=O)c3cccnc3)[C@H]3CC[C@@H](C2)N3Cc2ccccc2)cc1	none (no result: RBBP9 inh)
CN1C[C@H](CNC(=O)OCc2ccccc2)C[C@@H]2c3cccc4c3c(cn4C)C[C@H]21	PRMT1 inh 39 | PRMT1 confirm inactive
COP(=S)(OC)SCn1nnc2ccccc2c1=O	PRMT1 inh 89 (no result: RBBP9 inh) | PRMT1 confirm 74
O=C1NC(=S)NC(=O)C1Cc1ccccc1O	none (no result: RBBP9 inh)
CC/C(=N\NC(=S)Nc1ccccc1)c1c(O)[nH]c(=O)[nH]c1=O	PRMT1 inh 45 | PRMT1 confirm 46
CC12Nc3ccccc3C(=O)N1Cc1cnnn1-c1ccccc12 (centres undefined)	none (no result: RBBP9 inh)
O=C1CC(=O)N(Cc2ccccc2)C(=S)N1	PRMT1 inh 32 (no result: RBBP9 inh) | PRMT1 confirm inactive
O=C(O)CCl	none (no result: RBBP9 inh, ABHD5-PLIN5 inh)
Cc1c(P(=S)(c2ccccc2)c2ccccc2)c2ccccc2n1C	none (no result: RBBP9 inh, ABHD5-PLIN5 inh)
C[C@H](NC(=O)OCc1ccccc1)C(=O)NC(Cc1ccccc1)P(=O)(Oc1ccccc1)Oc1ccccc1 (some centres undefined)	none (no result: RBBP9 inh, ABHD5-PLIN5 inh)
COc1cc(OC)c2c(c1)O[C@@H](c1ccc(OC)c(OC)c1)[C@H](O)C2	none (no result: RBBP9 inh)
COCCOC(=O)c1c(N)n(Cc2ccco2)c2nc3ccccc3nc12	PRMT1 inh 30 | PRMT1 confirm inactive
